Assay results as given in article PMC3399519 (European Journal of Medicinal Chemistry, 2011).
“Also recorded” adds a separate entry of the source. Read-outs that look alike come from different tables or passages of the source.

What was measured:
Tip60 [1] = molecular target: T1, Tip60 (Homo sapiens, UniProt Q92993); assay: Radioisotope-labeled histone acetyltransferase assay, Tip60; format: biochemical; details: for Tip60 inhibition (in words): 200 µM compound; for selectivity for Tip60 in comparison with PCAF and p300: recombinant enzyme inhibition assays
T1 sequence (Q92993 whole entry): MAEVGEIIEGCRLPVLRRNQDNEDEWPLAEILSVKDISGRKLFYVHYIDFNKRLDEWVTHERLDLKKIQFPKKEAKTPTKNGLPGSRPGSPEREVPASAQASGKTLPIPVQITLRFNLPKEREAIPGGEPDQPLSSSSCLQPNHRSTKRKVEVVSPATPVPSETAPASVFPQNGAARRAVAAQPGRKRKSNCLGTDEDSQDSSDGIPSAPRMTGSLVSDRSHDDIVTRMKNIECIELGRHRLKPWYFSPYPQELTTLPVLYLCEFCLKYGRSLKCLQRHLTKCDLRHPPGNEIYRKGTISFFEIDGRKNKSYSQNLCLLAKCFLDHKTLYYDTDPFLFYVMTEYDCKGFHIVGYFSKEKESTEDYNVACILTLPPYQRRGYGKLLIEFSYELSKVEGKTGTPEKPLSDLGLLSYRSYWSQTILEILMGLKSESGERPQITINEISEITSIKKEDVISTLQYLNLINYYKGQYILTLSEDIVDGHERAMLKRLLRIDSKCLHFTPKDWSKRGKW

[2] = system: HAT activity in HeLa nuclear extracts (histone H4 acetylation); assay: ELISA acetyltransferase assay with HeLa nuclear extracts, histone H4 peptide; format: biochemical; details: for inhibition of cellular HAT activity (HeLa nuclear extracts): 200 µM compound, histone H4; for inhibition of HAT activity in HeLa nuclear extracts (in words): histone H4 acetylation
Outline: (§1)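 HeLa nuclear extract (2.5 µg/mL final protein) acetylates biotinylated histone H3 (aa 1–21) or H4 (aa 2–24) peptide immobilised via streptavidin. Reaction runs 15 min, read by anti-acetyl-lysine ELISA. H3 tested at 50 µM against H4. Triplicates, scaled to no-inhibitor and no-enzyme controls.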

p300 [3] = details: read-out: IC50 p300; Souto et al. ref 11; cited from earlier work
p300 [4] = details: read-out: IC50 p300; estimated by Kundu et al. ref 7; cited from earlier work
PCAF [5] = details: read-out: IC50 PCAF; estimated by Kundu et al. ref 7; cited from earlier work
PCAF [6] = details: read-out: IC50 PCAF; previous characterization with a different assay ref 12; cited from earlier work
[7] = system: HAT activity in HeLa nuclear extracts (histone H3 acetylation); format: biochemical; details: 50 µM compound
Outline: as §1

[8] = molecular target: human recombinant PCAF HAT domain (Homo sapiens, UniProt Q92831); assay: Radioisotope-labeled histone acetyltransferase assay, PCAF; format: biochemical; details: 200 µM compound
Chain of human recombinant PCAF HAT domain (Q92831 493-658): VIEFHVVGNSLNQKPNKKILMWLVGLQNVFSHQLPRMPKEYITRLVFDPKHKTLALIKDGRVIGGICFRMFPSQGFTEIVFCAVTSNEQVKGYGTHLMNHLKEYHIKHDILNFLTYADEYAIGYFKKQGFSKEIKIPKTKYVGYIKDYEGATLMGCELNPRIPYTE

Tip60 [9] = molecular target: T1, Tip60; assay: Steady-state kinetic characterization of Tip60 inhibition; format: biochemical
[10] = molecular target: T2, human recombinant p300 HAT domain (Homo sapiens, UniProt Q09472); assay: Radioisotope-labeled histone acetyltransferase assay, p300; format: biochemical; details: 200 µM compound
T2 sequence (Q09472 1287-1663 limits assumed): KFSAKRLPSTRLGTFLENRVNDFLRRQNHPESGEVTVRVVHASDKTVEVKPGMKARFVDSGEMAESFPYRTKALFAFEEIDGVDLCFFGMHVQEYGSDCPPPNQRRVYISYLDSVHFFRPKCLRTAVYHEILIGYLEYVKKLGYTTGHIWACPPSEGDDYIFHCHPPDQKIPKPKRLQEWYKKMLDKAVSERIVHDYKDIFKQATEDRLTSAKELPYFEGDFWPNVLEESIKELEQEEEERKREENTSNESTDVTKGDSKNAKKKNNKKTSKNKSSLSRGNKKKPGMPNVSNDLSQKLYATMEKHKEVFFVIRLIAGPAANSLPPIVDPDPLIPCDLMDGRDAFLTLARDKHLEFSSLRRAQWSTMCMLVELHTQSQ

[11] = system: HAT activity of nuclear extracts of brain tissue samples; format: biochemical, rats; details: 30 µM inhibitor, histone H3 as acetyl acceptor
Outline: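 Nuclear extracts come from tissue of different brain regions, at 40 µg/mL protein, standardised by protein content. Biotinylated histone H3 peptide (aa 1–21) is streptavidin-immobilised as acceptor. Buffer: 50 mM HEPES pH 7.4 with Triton X-100, EDTA, BSA and DTT. Inhibitor at 30 µM, 15 min reaction, anti-acetyl-lysine ELISA. Triplicates for each of two animals, blanks subtracted.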

HEP G2 cells = HEP G2 cells ref 12; cited from earlier work

Row | SMILES | Tip60 inhibition (in words) (Tip60 [1]) | inhibition of cellular HAT activity (HeLa nuclear extracts) [2] [%] | other results
1 | CC(C)CCCC(C)CCOc1ccc(CCc2cccc(O)c2C(=O)O)cc1 (stereo not shown) [6a] | also inhibited the Tip60 HAT activity | > 50 | –
2 | COCCOc1ccc(CCc2cccc(O)c2C(=O)O)cc1 [6b] | very weakly inhibit; also recorded: very poor inhibitors | – | inhibition of HAT activity in HeLa nuclear extracts (in words) [2]: strongly reduced HAT inhibitory potency; also recorded: poor inhibition
3 | CCCCCOc1ccc(CCc2cccc(O)c2C(=O)O)cc1C(C)=O [6c] | also inhibited the Tip60 HAT activity | > 50 | –
4 | CCCCCOc1ccc(CCc2cccc(O)c2C(=O)O)cc1C(C)O (stereo not shown) [6d] | very weakly inhibit | – | potency on HeLa nuclear extracts compared to recombinant Tip60 [2]: more potent on HeLa nuclear extracts than for the recombinant Tip60
5 | CCCCCCCOc1ccc(CCc2cccc(O)c2C(=O)O)cc1C(C)=O [6f] | also inhibited the Tip60 HAT activity | > 50 | –
6 | CCCCCc1cccc(O)c1C(=O)O [6h] | very poor inhibitors | – | inhibition of HAT activity in HeLa nuclear extracts (in words) [2]: strongly reduced HAT inhibitory potency; also recorded: poor inhibition
7 | CCCCCCCCCCCCCCCc1cccc(O)c1C(=O)O [16 (AA), 6-pentadecylsalicylic acid, reference compound] | almost completely; also recorded: also inhibited the Tip60 HAT activity | > 50 | IC50 (p300 [3]): 50 to 100 µM; IC50 (p300 [4]): 8.5 µM; IC50 (PCAF [5]): 5 µM; inhibition at 200 µM (Tip60 [1]; read-out: inhibition of Tip60 activity): > 76%; IC50 (PCAF [6]): ~1000 µM; inhibitory potency on histone H3 acetylation compared to histone H4 acetylation [7]: almost equal potency for both histones
8 | CCCCCCCCCCCCCC#Cc1ccccc1C(=O)OC [compound 11] | also inhibited the Tip60 HAT activity | > 50 | –
9 | CCCCCCCCCCCCCCCc1ccccc1C(=O)O [compound 12] | also inhibited the Tip60 HAT activity | > 50 | –
10 | CCCCCCCc1ccc(CCc2cc(O)cc(O)c2C(=O)O)cc1 [compound 15] | – | – | potency on HeLa nuclear extracts compared to recombinant Tip60 [2]: more potent on HeLa nuclear extracts than for the recombinant Tip60
11 | CCCCCCCCCCc1cccc(O)c1C(=O)O [compound 17] | also inhibited the Tip60 HAT activity | > 50 | inhibitory potency on histone H3 acetylation compared to histone H4 acetylation [7]: almost equal potency for both histones
12 | CCCCCCCCCCCCCCCc1cc(O)cc(O)c1C(=O)O [compound 18] | also inhibited the Tip60 HAT activity | > 50 | selectivity for Tip60 in comparison with PCAF and p300 (Tip60 [1]): selective for Tip60
13 | CCCCCCCCCCc1cc(O)cc(O)c1C(=O)O [compound 19] | also inhibited the Tip60 HAT activity | > 50 | selectivity for Tip60 in comparison with PCAF and p300 (Tip60 [1]): selective for Tip60
14 | CCCCCCCc1ccc(CCc2cccc(O)c2C(=O)O)cc1 [compound 20] | also inhibited the Tip60 HAT activity | > 50 | effect on PCAF activity (in words) [8]: no inhibitory impact; also recorded: no observable inhibitory effect; inhibition at 200 µM (Tip60 [1]; read-out: inhibition of Tip60 activity, 200 µM compound, 100 nM Tip60, 10 µM Ac-CoA, 100 µM H4-20): > 76%; inhibition pattern with respect to Ac-CoA (Tip60 [9]): essentially competitive with respect to Ac-CoA; effect on p300 activity (in words) [10]: no inhibitory impact; also recorded: no observable inhibitory effect; inhibition of HAT activity of nuclear extracts of different brain regions [11]: equal potency to AA
15 | CCCCCOc1ccc(/C=C\c2cccc(O)c2C(=O)O)cc1 [compound 21] | also inhibited the Tip60 HAT activity | > 50 | effect on PCAF activity (in words) [8]: enhance the PCAF activity significantly; selectivity for Tip60 in comparison with PCAF and p300 (Tip60 [1]): selective for Tip60; inhibition of histone acetylation in HEP G2 cells compared to 16 (AA) (HEP G2 cells): more potent inhibitor of histone acetylation than 16 (AA); inhibition of HAT activity in HeLa nuclear extracts (in words) [2]: high inhibitory activity; inhibitory potency on histone H3 acetylation compared to histone H4 acetylation [7]: opposite
16 | CCCCCOc1ccc(CCc2cccc(O)c2C(=O)O)cc1 [compound 24] | also inhibited the Tip60 HAT activity | > 50 | effect on PCAF activity (in words) [8]: enhance the PCAF activity significantly; inhibitory potency on histone H3 acetylation compared to histone H4 acetylation [7]: opposite
17 | CCCCCCCCCCCCCCOc1ccc(CCc2cccc(O)c2C(=O)O)cc1 [compound 25] | only modest inhibitory activity; also recorded: also inhibited the Tip60 HAT activity | > 50 | inhibitory potency on histone H3 acetylation compared to histone H4 acetylation [7]: opposite
